LMPTP block – blocks human LMPTP phosphatase; AID 651560; recombinant LMPTP-A, OMFP fluorogenic substrate, fluorescence intensity; inhibition, % at 20 µM; 0.22% of 360,000 active;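 active = compounds that cut the enzyme signal by at least half of the control window in the single-dose screen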;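 note: plate controls were DMSO wells with enzyme plus substrate for no effect and substrate without enzyme for full effect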
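Assay system: LMPTP-A, protein tyrosine phosphatase of low molecular weight / Medium: pH 6.0 Bis-Tris buffer with DTT and Triton X-100 / Schedule: 50 min enzyme reaction at room temperature, protected from light / Measured by: endpoint fluorescence intensity from OMFP dephosphorylation / Read-out basis: % inhibition relative to no-enzyme and uninhibited control wells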
CSN deneddyl inh – inhibitors of human CSN-mediated cullin deneddylation | Q92905 | Purified CSN, SCF-Nedd8-OG deneddylation, fluorescence polarization | inhibition, % at 12.5 µM | 0.38% of 360,000 active | AID 651999;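 active = pattern-corrected inhibition above about 35%, with an unprinted fluorescence ratio check between 0.5 and 1.5, limit read from the data, passing the limit was not always enough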;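 note: 0% = enzyme with substrate and 100% = substrate without enzyme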
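Assay system: purified human Csn5 enzyme expressed in HEK293T cells; Input: 0.24 nM Csn5 enzyme, final concentration; Reagent: 10 nM SCFSkp2-Nedd8OG; Compound dosing: 12.5 µM single point; Times: reaction 90 min, room temperature; Technique: fluorescence polarization readout.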
STEP block – blocks human striatal-enriched tyrosine phosphatase; P54829; recombinant STEP, OMFP fluorogenic substrate, fluorescence; inhibition, % at 20 µM; 0.25% of 360,000 active; AID 588621;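 active = inhibition at 20 µM, scaled per plate between control wells, above about 37%, limit read from the data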;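 note: 0% = DMSO with enzyme and substrate and 100% = substrate only without enzyme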
Target sequence (P54829 whole entry, looked up): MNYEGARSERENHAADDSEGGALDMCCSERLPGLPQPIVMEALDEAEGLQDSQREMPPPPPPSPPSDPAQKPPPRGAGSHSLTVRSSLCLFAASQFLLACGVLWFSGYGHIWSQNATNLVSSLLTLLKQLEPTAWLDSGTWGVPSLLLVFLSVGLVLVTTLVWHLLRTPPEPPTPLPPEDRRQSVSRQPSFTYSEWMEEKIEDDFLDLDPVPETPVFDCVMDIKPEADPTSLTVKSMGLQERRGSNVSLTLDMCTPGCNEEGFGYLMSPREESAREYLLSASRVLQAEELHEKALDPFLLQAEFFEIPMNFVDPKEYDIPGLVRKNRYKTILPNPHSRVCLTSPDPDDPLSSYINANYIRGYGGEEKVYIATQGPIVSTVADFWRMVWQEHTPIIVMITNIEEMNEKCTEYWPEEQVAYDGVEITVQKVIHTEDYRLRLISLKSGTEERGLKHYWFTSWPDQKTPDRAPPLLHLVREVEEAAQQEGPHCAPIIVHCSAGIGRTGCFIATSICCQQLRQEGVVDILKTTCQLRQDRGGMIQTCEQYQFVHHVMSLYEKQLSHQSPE
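material = STEP tyrosine phosphatase | reagent = fluorogenic phosphatase substrate OMFP at 25 µM final | doses = single compound dose of 20 µM, 1% DMSO final | schedule = 20 min reaction, room temperature, in the dark | measured by = fluorescence, 480/540 nm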
Scp1 inh – blocks human Scp-1 phosphatase activity. inhibition, % at 20 µM. 0.88% of 340,000 active. Q9GZU7. Recombinant Scp1, phosphopeptide, malachite green phosphate absorbance. AID 493091;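 active = inhibition above about 50% at 20 µM, limit read from the data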;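 note: plate controls were DMSO wells with enzyme for no effect and wells lacking enzyme for full effect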
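Times: enzyme reaction 45 min at room temperature, colour 5 min, stabilisation 30 min. Material: SCP-1 catalytic fragment, aa 76-261. Medium: Acidic Tris acetate buffer with magnesium and detergent. Signal: colorimetric free-phosphate detection, absorbance 630 nm. Read-out basis: % inhibition of SCP-1 phosphate liberation. Reagent: Phosphorylated 17-residue peptide substrate.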
SUMO1-SIM PPI – alters human SUMO1 binding to SIM partners | AID 602429 | inhibition, % at 20 µM | SUMO1 binding to a labelled peptide, TR-FRET, 1 h | 0.33% of 360,000 active; in the data active = inhibition above about 37%
Target sequence (P63165 whole entry, looked up): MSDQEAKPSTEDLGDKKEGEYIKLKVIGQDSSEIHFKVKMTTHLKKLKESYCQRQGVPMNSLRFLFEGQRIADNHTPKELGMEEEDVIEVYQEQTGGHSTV
DNMT1 inh – inhibitors of human DNMT1; P26358; DNMT1 molecular beacon, Hinp1I cleavage, fluorescence; inhibition (reported as % activation of signal), % at 10 µM; 0.83% of 360,000 active; in the data active = inhibition above about 50%
STEP inh conf – confirmation of human STEP phosphatase inhibitors; shares compounds with STEP block; recombinant STEP, OMFP fluorogenic substrate, fluorescence; inhibition, % at 20 µM; 32% of 520 active; call rule not given here;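 note: 0% = enzyme with substrate plus DMSO and 100% = substrate without enzyme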
Numbers without * were called inactive; . = no result given. Hits are enriched below; roughly 2% of the tested compounds scored in any of these assays.

SMILES | LMPTP block | CSN deneddyl inh | STEP block | Scp1 inh | SUMO1-SIM PPI | DNMT1 inh | STEP inh conf
CC(C)c1ccc(NC(=O)c2sccc2-n2cccc2)cc1 | 4 | 1 | -3 | -12 | 1 | -3 | .
COCCN(C(=O)COC(=O)COc1ccc2c(c1)CCC2)c1c(N)n(Cc2ccccc2)c(=O)[nH]c1=O | -1 | 4 | -3 | -1 | 6 | 0 | .
Cc1c(Cc2ccccc2)c(=O)oc2c(C)c(OCC(=O)Nc3ccc(C#N)cc3)ccc12 | 0 | 3 | -2 | -8 | 32 | 12 | .
COc1ccc(F)cc1-c1cc(C(=O)Nc2ccc(NC(C)=O)cc2)[nH]n1 | 0 | 1 | -3 | . | 5 | 2 | .
NS(=O)(=O)c1ccc(NC(=O)COC(=O)c2ncc(Cl)c(Cl)c2Cl)cc1 | 0 | -1 | -4 | -18 | 0 | 2 | .
Cc1ccc(N(CC(=O)N/N=C/c2cccs2)S(C)(=O)=O)cc1 | 0 | -7 | 121* | -1 | -4 | -3 | -7
CCC12CN3CCN(CC(C3)/C1=N\NC(=O)Nc1ccccc1)C2 | -3 | 2 | 2 | -1 | 4 | 1 | .
COc1ccccc1NS(=O)(=O)c1cc(NC(=O)c2sccc2C)ccc1N1CCCC1 | 4 | 5 | 98* | -7 | 3 | -7 | 93*
O=C(c1cc(-c2ccncc2)nc2ccccc12)N1CCCC(C(F)(F)F)C1 (stereo not drawn) | -1 | 2 | -2 | . | -4 | 1 | .
S=C(NCCc1ccccc1)Nc1c(Cl)cccc1Cl | 1 | 0 | 96* | 17 | -4 | 1 | 51*
OCCN1CCN(C(=S)c2ccc(Br)cc2)CC1 | -1 | -2 | 84* | 2 | -2 | 1 | 39*
S=c1[nH]nc(-c2cccnc2)n1/N=C/c1ccc(Br)s1 | 8 | 2 | 36* | -2 | -4 | 1 | 29*
Cc1sc2nc(CSC(C)C(=O)Nc3ccc(Cl)cn3)[nH]c(=O)c2c1C (stereo not drawn) | -2 | 5 | 79* | 2 | 6 | 2 | 60*
CC1=NN2C(=N)/C(=C\c3cc(C)n(Cc4ccccc4)c3C)C(=O)N=C2S1 | 0 | 1 | -1 | -1 | -12 | 2 | .
Cc1cccc(OCC(=O)NNC(=O)CSc2ncc(C#N)c(N)n2)c1 | 0 | 3 | -1 | -5 | 15 | -5 | .
Cc1nc(CN(C)C(=O)c2ccccc2OC2CCN(S(C)(=O)=O)CC2)cs1 | -1 | 4 | -1 | -4 | -4 | 2 | .
N/C(=N\OC(=O)CCCc1ccccc1)c1cccc([N+](=O)[O-])c1 | 2 | 1 | 55* | -10 | -22 | -3 | 15
Cc1ccc(S(=O)(=O)N(C)CC(=O)Nc2cccnc2)cc1 | 0 | 0 | -2 | -1 | 3 | 0 | .
S=C(NCC1CCCO1)NC1CCCC1 (stereo not drawn) | -1 | -2 | -1 | 6 | 3 | 3 | .
Cc1ccc(C(=S)N2CCN(Cc3ccccc3)CC2)cc1 | 1 | 2 | 87* | 2 | -4 | 2 | 34
Cc1cc(C)nc(NC2=NCCN2C(=S)Nc2c(C)cccc2C)n1 | 0 | -3 | 1 | -1 | 1 | -5 | .
Cc1cc(C)c(NC(=S)NCC2CCN(C(C)c3ccccc3)C2)c(C)c1 (stereo not drawn) | 1 | -3 | 95* | -8 | 1 | -5 | 83*
COc1cc(C(=S)N2CCCCC2)ccc1O | 0 | 1 | 98* | 0 | 6 | 8 | 75*
COc1ccc2[nH]cc(CCNC(=O)c3ccccc3Cl)c2c1 | -1 | 2 | 46* | -6 | 2 | -29 | 12
CCN1CCN(C(=S)c2ccc(-c3ccccc3)cc2)CC1 | -1 | -1 | 42* | -1 | -1 | 0 | 25
SMILES | LMPTP block | CSN deneddyl inh | STEP block | Scp1 inh | SUMO1-SIM PPI | DNMT1 inh | STEP inh conf
Cc1cccc(CN2CCc3c([nH]c4ccccc34)C2)c1 | -1 | 2 | -2 | -4 | -18 | 0 | .
CCC(CC)c1nnc(NC(=O)c2cc(C(=O)OC)cc([N+](=O)[O-])c2)s1 | 1 | 0 | 97* | -9 | -17 | 7 | 69*
Cc1ccc(-c2nc3ncccc3o2)cc1NC(=O)CC(C)C | 13 | 4 | 85* | 3 | 3 | 2 | 9.9*
Cc1ccccc1OCc1nc2ccccc2c(=O)n1/N=C/c1cn[nH]c1-c1ccccc1 | 2 | 3 | -3 | -4 | 0 | -5 | .
CCN1CCN(C(=S)c2ccc(OCC(=O)NCc3ccccc3)cc2)CC1 | -2 | 0 | 64* | -5 | 2 | -3 | 25*
COc1ccc(NC(=O)N2CCCC(CCC(=O)N(C)CCc3ccccn3)C2)cc1 (stereo not drawn) | 0 | 1 | 2 | -7 | -1 | 0 | .
CCN1CCN(C(=S)c2ccc(Cl)c(Cl)c2)CC1 | -1 | -1 | 91* | -9 | 1 | 2 | 51*
CC1(C)NC(=O)N(CC(=O)OCC(=O)Nc2cc(S(=O)(=O)N3CCCCC3)ccc2Cl)C1=O | 0 | 4 | -1 | 18 | -3 | 19 | .
CCc1ccccc1NC(=O)N1CCCC(CCC(=O)N(C)CCc2ccccn2)C1 (stereo not drawn) | 1 | -2 | 117* | -4 | 2 | 1 | 12
Cc1cccc(NC(=O)CN2C(=O)N/C(=C\c3ccc(-c4cccc(C(=O)O)c4)o3)C2=O)c1 | 1 | 4 | -1 | 49 | -14 | 12 | .
CCOc1cc(/C=C(\C#N)C(=O)Nc2ccccc2C(=O)O)ccc1OC(=O)c1ccc(C)cc1 | 0 | 2 | 58* | 41 | 3 | 32 | 4
Cc1cc(C(=O)NC2CCCc3ccccc32)c(C)o1 (stereo not drawn) | 1 | -4 | 0 | 5 | 2 | 4 | .
Cc1cccc(C(=O)NCC(=O)N(C)Cc2nc3ccccc3c(=O)[nH]2)c1 | 0 | 0 | 97* | -2 | 0 | 3 | 5
Cn1c(SCC(=O)N2CCCC2)nc2cccnc21 | 1 | -6 | 52* | -6 | 0 | 2 | 1
Cc1ccccc1C(=O)N1CCC(C(=O)N(CC(C)C)c2c(N)n(CC(C)C)c(=O)[nH]c2=O)CC1 | -1 | -4 | -2 | 5 | 1 | 2 | .

Assay outcomes deposited in PubChem BioAssay by Sanford-Burnham Center for Chemical Genomics.
